Bioassay records from PubChem BioAssay.
Compounds with a hit are over-represented: about 2.2% of the library has one in this group of screens.
PPC-1+TRAIL kill: compounds killing PPC-1 cancer cells with TRAIL present, primary screen, TRAIL potentiator project, ATPLite luminescence, uHTS; cell killing (% activity), % at 4 µM or 5 µM; AID 1443, 2008; PPC-1 cells + TRAIL, ATPLite viability luminescence; actives 0.41% (n = 220,000);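 active = cell killing above 50% in the first pass at 4 µM, then a duplicate retest at 5 µM averaging 50% or more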
NF-kB neuron act: activators of NF-kB expression in neurons, primary screen, cell-based, HTS. human neuronal cells, NF-kB reporter expression; stronger effect = higher value. actives 1.6% (n = 190,000). fold change at 12.5 µM. AID 1239, 2008; in the data active = fold change above about 3.3
FLuc inh counter: firefly luciferase enzyme inhibitors, primary screen, artefact control for luciferase-based inhibitor screens, biochemical, luminescence, ATPLite | Luciferin 4-monooxygenase (Photinus pyralis), P08659 | 10 min | inhibition, % at 10 µM | actives 1.5% (n = 200,000) | AID 1006, 2008;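 active = inhibition above about 50% when tested at 10 µM, limit read from the data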
Target sequence (P08659 whole entry, looked up): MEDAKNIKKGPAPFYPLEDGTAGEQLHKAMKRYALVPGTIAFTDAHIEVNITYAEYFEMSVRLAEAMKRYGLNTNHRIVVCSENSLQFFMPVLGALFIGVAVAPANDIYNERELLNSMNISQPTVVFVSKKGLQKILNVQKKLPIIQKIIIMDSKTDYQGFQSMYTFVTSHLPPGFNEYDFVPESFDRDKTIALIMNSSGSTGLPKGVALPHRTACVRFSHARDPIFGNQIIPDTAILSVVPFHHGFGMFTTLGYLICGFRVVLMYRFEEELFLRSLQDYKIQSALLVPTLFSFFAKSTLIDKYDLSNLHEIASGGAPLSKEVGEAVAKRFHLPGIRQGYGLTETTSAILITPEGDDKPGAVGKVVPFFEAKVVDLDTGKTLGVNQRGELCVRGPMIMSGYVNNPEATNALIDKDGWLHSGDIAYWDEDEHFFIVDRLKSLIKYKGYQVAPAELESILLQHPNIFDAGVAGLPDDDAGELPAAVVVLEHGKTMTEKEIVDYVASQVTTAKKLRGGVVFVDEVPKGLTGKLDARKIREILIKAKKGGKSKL
FLuc act counter: FLuc activators, initial screening, artefact control for FLuc-dependent activation tests, biochemical, ATPlite luminescence | ATPlite luciferase biochemical, 10 min; 0 = ATP-free wells, 1 = DMSO control | activation factor at 10 µM | 200,000 tested, under 10 active;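 active = luciferase activation factor, scaled between plate controls, of at least 2 with compound at 10 µM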
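Material: luciferase plus luciferin reagent, cell-free. Medium: PBS buffer for ATP. Also added: ATP substrate, dispensed from a 10.24 µM working solution in PBS. Doses: test compounds dosed from 2 mM stocks in 100% DMSO. Incubation: 10 min post-reagent at room temperature. Technique: light output (luminescence). Read-out basis: luminescence gain marking luciferase activators.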
C8 TRAIL sens: viability loss with TRAIL in NB7+C8 cells, primary screen, TRAIL sensitizer project, cell-based, ATPlite luminescence | AID 624354, 2012 | actives 1% (n = 360,000) | inhibition (viability loss, TRAIL sensitization), % at 10 µM;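 active = compounds causing at least 50% loss of cell viability in the single-dose screen, relative to plate controls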
APP 5'UTR act: activators of APP 5'UTR luciferase reporter, primary screen, SH-SY5Y cells. SH-SY5Y APP 5'UTR luciferase reporter, luminescence; zero percent = DMSO vehicle wells. activation, % at 2 µM. actives 1% (n = 190,000). AID 1276, 2008;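 active = activation above a set limit, based on mean plus 3 SD of controls, cut at about 140% in these data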
A number is an active result; 0 = inactive; - = not tested or not shown.

SMILES | PPC-1+TRAIL kill | NF-kB neuron act | FLuc inh counter | FLuc act counter | C8 TRAIL sens | APP 5'UTR act
CC[C@@H](C)[C@H](CN[C@H](CNC)C(C)C)NC[C@@H](C)c1ccc(CC(C)C)cc1 | - | - | - | - | 64.5 | -
CCOC(=O)C(=O)N(C)c1c(CC)nc2c(OCc3ccc(OC)cc3)cccn12 | - | - | - | - | 0 | -
Cc1cccc(Cn2cnc3c(nnn3Cc3ccccc3F)c2=O)c1 | 0 | 0 | 0 | 0 | 0 | 0
CC(C)(C)n1ncc2c(=O)n(CC(=O)OCc3ccccc3)cnc21 | 0 | 0 | 92.5 | 0 | 0 | 0
COc1ccc(NC(=O)c2cc(C3CCCCN3C(=O)c3cc(OC)c(C)c(OC)c3)on2)c(C)c1 (stereo not given) | - | - | - | - | 0 | -
CCOC(=O)c1c(C)nc(-c2ccccc2)nc1N | 0 | 4 | 0 | 0 | 0 | 0
c1ccc(C2Oc3ccccc3C3CC(c4cccs4)=NN32)cc1 (stereo not given) | 0 | 0 | 0 | 0 | 0 | 0
Cc1ccc(NC(=O)Cc2cc(C(=O)O)c3ccccc3n2)c(C)c1 | 0 | 4.6 | 0 | 0 | 0 | 0
Cc1cc(C)c(C)c(N=Nc2nc3ccccc3n2C)c1C | 0 | 0 | 0 | 0 | 0 | 0
COC(=O)C1=C(C)NC2=C(C(=O)c3ccccc32)C1c1cccc(OC)c1 (stereo not given) | 0 | - | - | - | 0 | -
COc1ccc(-c2c(C(=O)c3ccccc3)[nH]c(N)c2C(=O)NCc2ccccc2)cc1OC | - | - | - | - | 0 | -
CCn1cc(-c2cc(C(=O)O)c3ccccc3n2)c(C)n1 | 0 | 0 | 0 | 0 | 0 | 0
Cc1ccccc1C(=O)NNC(=O)c1ccoc1C | 0 | 0 | 0 | 0 | 0 | 0
CN(C)c1ccc(/C=C2\CCCCC2=O)cc1 | 0 | 4.2 | 0 | 0 | 0 | 160
CC(C)(C)c1ccc(/C=C/C(=O)NC2=NCCS2)cc1 | 0 | 0 | 0 | 0 | 52 | 184
O=C1NC(=S)N/C1=C\c1ccc(N2CCOCC2)cc1 | 0 | 0 | 78 | 0 | 0 | 0
Cc1ccc(S(=O)(=O)N2[C@@H](c3cccc(Cl)c3)C(C(=O)OC(C)(C)C)=CC[C@H]2c2ccc(C(C)C)cc2)cc1 | - | - | - | - | 0 | -
Cc1ccc(N=C2NC(=O)/C(=C\c3ccsc3)S2)c(C)c1 | 0 | 4.42 | 0 | 0 | 0 | 0
CCN=C1NN=C(c2cc(C)n(Cc3ccco3)c2C)CS1 | 0 | 0 | 91.4 | 0 | 0 | 0
S=C(Nc1ccc(Cl)cc1)c1nc2ccccc2s1 | 0 | 0 | 0 | 0 | 0 | 0
Cc1cccnc1NC(=O)c1cc2ccccc2oc1=O | 0 | 4.2 | 0 | 0 | 0 | 176
CCCCOCCCNC(=O)C[C@@H]1C[C@@]2(C(=O)OCC)CCCC=C2N(Cc2ccco2)C1=O | - | - | - | - | 0 | -
CC(C)c1nnc(NC(=O)c2c(O)c3cccc4c3n(c2=O)CCC4)s1 | 0 | 0 | 0 | 0 | 60 | 0
CCC(=O)Nc1nc2ccc3nc(C)sc3c2s1 | 0 | 3.47 | 0 | 0 | 0 | 0
CC(C)(C)OC(=O)NCCCCCNC(=O)c1[nH]cnc1C(=O)N[C@@H](Cc1ccccc1)C(=O)OC(C)(C)C | - | - | - | - | 0 | -
SMILES | PPC-1+TRAIL kill | NF-kB neuron act | FLuc inh counter | FLuc act counter | C8 TRAIL sens | APP 5'UTR act
CCCCN(C=O)c1c(CC)nc2c(OCCOc3ccccc3)cccn12 | - | - | - | - | 0 | -
Cc1ccc(OCCn2c(NC(=O)c3ccco3)nc3ccccc32)cc1 | 0 | 0 | 0 | 0 | 0 | 0
CC(=O)Nc1ccc(N/C=C/C(=O)c2ccccc2)cc1 | - | - | - | - | 0 | -
CCc1ccc(C(=O)Nc2cc3c(cc2Cl)OCCCO3)cc1 | 0 | 4.57 | 0 | 0 | 0 | 0
N/C(=N\OC(=O)COc1ccccc1)c1ccccn1 | 0 | 0 | 0 | 0 | 0 | 0
NC1=CC(=O)C(=O)c2ccccc21 | - | - | - | - | 91.6 | -
CC(C)c1onc(C(=O)N2CCN(C(c3ccccc3)c3ccccc3)CC2)c1[N+](=O)[O-] | 0 | 0 | 0 | 0 | 91 | 0
CCNC(=O)C1CCCN(C(=O)c2ccc3ccccc3c2)CC1 (stereo not given) | - | - | - | - | 0 | -
CCOC(=O)C1CCN(c2ncnc3c2cnn3-c2ccc(Cl)cc2)CC1 | 0 | 0 | 0 | 0 | 0 | 0
COCCNc1ncnc2c1cnn2-c1ccc(Cl)cc1 | - | 7.43 | 0 | 0 | 0 | 197.2
COc1ccc(/C=N/N2C(=O)c3ccccc3C2=O)cc1 | 0 | 0 | 74.0 | 0 | 0 | 0
O=C(NC(=S)Nc1nc2ccccc2s1)c1cccs1 | 0 | 0 | 90 | 0 | 84 | 145
CCCC(=O)N1CCC1(C)C(=O)Nc1ccc(OC(F)F)cc1 (stereo not given) | - | - | - | - | 0 | -
COC(=O)C[C@@H]1CC[C@H](NC(=O)Nc2ccc(OC)cc2)[C@@H](CO)O1 | - | - | - | - | 0 | -
O=C(c1ccc(N2CCOCC2)cc1)c1cccs1 | 0 | 5.1 | 66 | 0 | 0 | 0
CC(C)C[C@H]1CNC(=S)N1C[C@H]1CCCN1C[C@H](Cc1ccccc1)N1C[C@H](Cc2ccc(O)cc2)N(CC2CCCCC2)C1=S | - | - | - | - | 68 | -
COc1ccc(S(=O)(=O)N2CCC[C@H]2C(=O)N2CCC[C@H]2C(=O)NCc2ccncc2)cc1C | - | - | - | - | 0 | -
O=C(Nc1ccc(-c2ccccc2)cc1)c1ccco1 | 0 | 0 | 0 | 0 | 0 | 0
O=C(/C=C/c1ccccc1)Nc1scc(-c2ccccc2)c1C(=O)O | 0 | 0 | 74 | 0 | 0 | 0
CCCCNC(=O)NC1(C(F)(F)F)Oc2ccccc2O1 | 0 | 0 | 0 | 0 | 0 | 0
CCOC(=O)c1cnc(-n2nc(C)cc2C)nc1N(C)C | 0 | 0 | 80 | 0 | 50 | 0
CCCC(=O)Nc1nc2ccc(NC(=O)c3ccccc3F)cc2s1 | 0 | 0 | 0 | 0 | 0 | 0
O=C(Nc1ccc2c(c1)OCCO2)c1ccc(Br)s1 | 60 | 11 | 86 | 0 | 74 | 198
Cc1onc(C(=O)N2CCC(Cc3ccccc3)CC2)c1[N+](=O)[O-] | - | - | - | - | 92 | -
Cc1cccnc1Nc1nc(-c2ccc(O)cc2O)cs1 | 0 | 3.88 | 0 | 0 | 0 | 0
SMILES | PPC-1+TRAIL kill | NF-kB neuron act | FLuc inh counter | FLuc act counter | C8 TRAIL sens | APP 5'UTR act
Cc1cccc(-c2nc(C#N)c(NC3CCCCC3)o2)c1 | 0 | 0 | 0 | 0 | 0 | 136.5
O=C(O)/C=C\C(=O)Nc1ccccc1C#Cc1ccccc1 | 0 | 6.8 | 0 | 0 | 0 | 0
Cc1cc(NC(=O)CS(=O)c2cn(Cc3cccc(Cl)c3)c3ccccc23)no1 (stereo not given) | - | - | - | - | 0 | -
COc1ccc(O)cc1CN1CCN(c2ncc(Cc3ccccc3)cn2)CC1 | - | - | - | - | 0 | -
Cc1nc(SCC(=O)Nc2nccs2)c(C#N)c(C)c1C | - | - | - | - | 80 | -
Cc1cccc(NC(=O)CSc2nnc(-c3ccccc3Br)o2)c1C | 0 | 0 | 0 | 0 | 0 | 0
Cn1c(NC(=O)c2ccc(F)cc2)nc2ccccc21 | - | - | - | - | 64 | -
